Results filed as inconclusive are left out.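 How the source made its calls, unless noted: active means viability increase at or above a cutoff of the median across tested compounds plus 3 SD (cut at about 8.5% in these data, passing the limit was not always enough); inconclusive means some gains above the cutoff, reason not given; inactive means the rest.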
Experiments:
[1] = OD615 S. cerevisiae growth inhibition, permissive medium, pilot counter-assay, permissive growth control for S. cerevisiae lifespan shortening project (AID 705;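 active means growth inhibition above 25% in both replicates, a cutoff set 3 SD above the mean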); details: OD615, 24 h, at 10 µM, hits give high values
How it was run: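 Material: engineered DeaD yeast; compound dosing: one dose 10 µM, DMSO 0.25% final; measure: yeast growth inhibition indicated by reduced 24 h OD615; detection: OD615 turbidity read; incubation: cells pre-grown 4 h, then 24 h compound exposure, 30 °C humidified; medium: permissive synthetic complete medium with raffinose and galactose carbon sources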

[2] = Restrictive medium S. cerevisiae growth inhibition, OD615, pilot screen of yeast lifespan reduction project, restrictive growth control (AID 706;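 active means growth inhibition above a set limit, 3 SD over mean compound inhibition, in both replicates, cut at about 43% in these data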;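 further: modified DeaD lifespan yeast strain shifted to restrictive glucose medium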); details: OD615, 48 h, at 10 µM, hits give high values
How it was run: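 material = engineered S. cerevisiae DeaD strain | medium = glucose-based CSMM-D restrictive medium | times = 4 h pre-incubation, 48 h exposure at 30 °C | technique = OD615 absorbance reading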

[3] = viability gain of MRP-1-high H69AR cells under doxorubicin, pilot screen, MRP-1 activator project, CellTiter-Glo, duplicate (AID 807); details: H69AR viability with doxorubicin, CellTiter-Glo luminescence; at 10 µM; hits give high values;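 further: compound pretreatment 18-22 h then 72 h combined with doxorubicin; 0% = doxorubicin alone and 100% = vehicle without doxorubicin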
[4] = growth suppression of beta-catenin knockout HCT116, pilot screen, human colon tumor cells (AID 823;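 active means cell viability at or below a set limit in both duplicate runs, the limit being the all-compound median minus 4 SD, cut at about 23% in these data, passing the limit was not always enough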;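 further: 0% = wells killed by 20 µM Hyamine and 100% = untreated DMSO cell wells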); details: CellTiter-Glo, 60 h, at 10 µM, hits give low values
[5] = growth suppression of PTEN-deleted HCT116, pilot screen, cell-based, HCT116 clonal line, CellTiter-Glo (AID 824;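 active means viability at or below 27.92% in each of two runs, the all-compound median minus 4 SD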;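 further: 0% = 20 µM Hyamine control and 100% = vehicle cell control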); details: 60 h, at 10 µM, hits give low values
[6] = inhibitors of the yeast RAM network, pilot screen, dse1pr::URA3 reporter, 5-FOA selection (AID 869;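 active means inhibition over a set limit, the all-compound mean plus 3 SD, in both replicate runs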;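 further: 0% = DMSO wells with no growth and 100% = 10 µM 1-NA-PP1 with full growth; RAM network block rescues cells from 5-FOA so hits raise OD615 growth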); details: S. cerevisiae dse1pr::URA3 5-FOA growth, OD615, 2 d; at 10 µM; hits give high values; strain carries analog-sensitive mutant Cbk1 kinase
[7] = RAM signaling pathway blockade in yeast – S. cerevisiae, Pdr1DBD-CYC8 efflux-inhibited sensitized strain, primary screen (AID 1298;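 active means RAM network inhibition above 8.4% in each of two replicates, 3 SD over the compound average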;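 further: 0% = DMSO untreated cells without growth and 100% = 10 µM 1-NA-PP1 full growth; higher means more yeast growth rescued from 5-FOA killing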); details: S. cerevisiae cbk1-as DSE1-URA3 strain, 5-FOA growth OD615, 2 d; at 50 µM; hits give high values

CN(CCCNC(=O)C1CCC(=O)N1Cc1ccc(F)cc1)c1ccccc1 (stereo not given)
inactive: growth inhibition [1] 4.99% | growth inhibition [2] -8.76% | viability increase [3] -1.51% | viability [4] 95.5% | viability [5] 90.5% | inhibition [6] 0.54% | RAM network inhibition [7] 0.72%

O=C(CNS(=O)(=O)c1cccs1)Nc1ccc2c(c1)OCCO2
inactive: growth inhibition [1] -22.3% | growth inhibition [2] -6.7% | viability increase [3] -1.78% | viability [4] 89.2% | viability [5] 90.9% | inhibition [6] 1.3% | RAM network inhibition [7] 0.67%

COCCNC(=O)Cn1ncc2ccsc2c1=O
inactive: growth inhibition [1] -1.34% | growth inhibition [2] 5.16% | viability increase [3] 0.35% | viability [4] 107% | viability [5] 100% | inhibition [6] 2.33% | RAM network inhibition [7] 4.98%

Cc1ccc(OC(=O)CCC(=O)Nc2ccc(S(=O)(=O)Nc3cc(C)on3)cc2)cc1
inactive: growth inhibition [1] -2.27% | growth inhibition [2] 0.38% | viability increase [3] -1.11% | viability [4] 109% | viability [5] 106% | inhibition [6] 0.875% | RAM network inhibition [7] 3.97%

Fc1ccccc1N1CCN(C2CCN(Cc3c[nH]c4ccccc34)CC2)CC1
inactive: growth inhibition [1] -1.12% | growth inhibition [2] 2.13% | viability increase [3] -6.63% | viability [4] 47.1% | viability [5] 58.8% | inhibition [6] 1.08% | RAM network inhibition [7] 0.22%

CC(=O)c1sc(NC(=O)c2ccccc2F)nc1C
inactive: growth inhibition [1] -10.4% | growth inhibition [2] -3.2% | viability increase [3] -0.32% | viability [4] 79% | viability [5] 75.2% | inhibition [6] 0.31% | RAM network inhibition [7] 0.74%

CCN(CC)C(=O)CCCOc1ccc(Cl)cc1Cl
inactive: growth inhibition [1] -2.5% | growth inhibition [2] -0.045% | viability increase [3] 0.07% | viability [4] 76.7% | viability [5] 83.9% | inhibition [6] -0.905% | RAM network inhibition [7] 0.45%

Cc1cccc(-n2ncc3c(NC(C)C)ncnc32)c1
inactive: growth inhibition [1] 5.47% | growth inhibition [2] 3.18% | viability increase [3] -0.3% | viability [4] 101% | viability [5] 84.3% | inhibition [6] 0.87% | RAM network inhibition [7] -0.57%

CCOc1ccc(-n2c(Cc3cc(=O)[nH]c(=O)[nH]3)nnc2SC(C)C(=O)OC)cc1 (stereo not given)
inactive: growth inhibition [1] -4.41% | growth inhibition [2] 2.84% | viability increase [3] 0.2% | viability [4] 101% | viability [5] 103% | inhibition [6] 0.31% | RAM network inhibition [7] 3.49%

CCOC(=O)C1CCCN(C(=O)Cc2c(C(=O)O)[nH]c3ccccc23)C1 (stereo not given)
inactive: growth inhibition [1] -7.59% | growth inhibition [2] -0.39% | viability increase [3] -0.1% | viability [4] 97.3% | viability [5] 96.9% | inhibition [6] 0.53% | RAM network inhibition [7] 3.59%

Cc1cc(C)n2nc3nc4c(cc3c2n1)CCCC4
inactive: growth inhibition [1] -8.72% | growth inhibition [2] -14.6% | viability increase [3] -4.42% | viability [4] 88.2% | viability [5] 82.7% | inhibition [6] 4.34% | RAM network inhibition [7] 3.01%

CCOC(=O)c1ccc(NC(=O)C2C3C=CC(C3)C2C(=O)O)cc1 (stereo not given)
inactive: growth inhibition [1] 5.27% | growth inhibition [2] 5.33% | viability increase [3] 0.55% | viability [4] 98.5% | viability [5] 106% | inhibition [6] 0.29% | RAM network inhibition [7] 1.09%

O=C(CS(=O)(=O)c1cn(Cc2cccc(F)c2)c2ccccc12)N1CCOCC1
inactive: growth inhibition [1] -9.09% | growth inhibition [2] -22% | viability increase [3] -3.47% | viability [4] 91.1% | viability [5] 88.8% | inhibition [6] 2.82% | RAM network inhibition [7] 6%

Cc1nc2ccc(NC(=O)c3ccc(Cl)s3)cc2s1
inactive: growth inhibition [1] -7.99% | growth inhibition [2] -7.74% | viability increase [3] -3.83% | viability [4] 106% | viability [5] 97.1% | inhibition [6] 1.84% | RAM network inhibition [7] 4.46%

Cc1ccc(-n2nc(C)c3c2OC(N)=C(C#N)C3c2cccs2)cc1 (stereo not given)
inactive: growth inhibition [1] -14.8% | growth inhibition [2] -26.3% | viability increase [3] -3.41% | viability [4] 90.5% | viability [5] 88.5% | inhibition [6] 1.91% | RAM network inhibition [7] 0.52%

Source: PubChem BioAssay
